Assay outcomes from PubChem.
Sampled rows, rich in hits. Any-hit rate of the full collection: about 2.1%.
H9c2 protect = modulators protecting cardiomyocytes from myocardial damage | AID 588492 | H9c2 cardiomyocytes, H2O2 injury protection, ATPLite, 2 h | actives 0.63% (n = 360,000) | protection from H2O2 cell death, % at 20 µM;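 active = compounds giving at least 50% protection of heart cells from peroxide-induced death in the single-dose screen, raw or plate-pattern-corrected value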;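 also: 0% = DMSO wells with peroxide and 100% = DMSO wells without peroxide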
MIN6 prolif = inducers of beta-cell replication in MIN6 cells; actives 0.29% (n = 330,000); MIN6 cells proliferation, ATPlite luminescence, 48 h; cells starved in 0.2% serum; 100% = growth in 10% serum; proliferation, % at 10 µM;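 active = compounds whose signal lies at least 3.5 SD above the mean of all wells on their plate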;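 also: 0% = DMSO-treated cells in low-serum medium and 100% = 10% serum control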
CRFR2-BP antag = antagonists of CRF-binding protein/CRF-R2 receptor complex; HEK293 CRF-R2/CRF-BP, CRF-induced calcium fluorescence; actives 0.59% (n = 350,000); inhibition, % at 11.8 µM; AID 588475;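 active = inhibition of the ligand-induced calcium signal above about 50% at the single tested concentration, limit read from the data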
UCH37 inh = inhibitors of human deubiquitinating enzyme UCH37; actives 0.33% (n = 330,000); purified proteasome/UCH37, Ub-AMC cleavage fluorescence; inhibition, % (concentration not given with the values);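 active = mean inhibition over replicate wells above about 20%, limit read from the data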;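 also: 0% = compound-free wells with enzyme and 100% = wells lacking proteasome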
Target sequence (Q9Y5K5 whole entry, looked up): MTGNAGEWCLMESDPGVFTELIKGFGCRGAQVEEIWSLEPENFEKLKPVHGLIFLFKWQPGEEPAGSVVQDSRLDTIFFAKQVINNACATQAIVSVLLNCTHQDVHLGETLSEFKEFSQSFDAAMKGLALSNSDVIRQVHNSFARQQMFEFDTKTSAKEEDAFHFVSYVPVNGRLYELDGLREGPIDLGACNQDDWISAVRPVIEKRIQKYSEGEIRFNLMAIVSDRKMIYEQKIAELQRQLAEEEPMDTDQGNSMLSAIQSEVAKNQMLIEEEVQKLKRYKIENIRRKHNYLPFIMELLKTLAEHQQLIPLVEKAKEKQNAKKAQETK
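assay system = human UCH37 enzyme supplied as purified proteasome complex | amount = proteasome at 0.15 nM in the dispensed enzyme solution | schedule = 30 min compound-proteasome preincubation then 25 min substrate reaction, room temperature | measured by = fluorescence, ex 355 nm, em 460 nm | benchmarks = no-proteasome wells (full inhibition) and compound-free wells (no inhibition)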
iPSC survival up = increases survival of single human iPS cells. survival enhancement, % at 20 µM. hiPSC single-cell survival, ATPlite luminescence; 100% = ROCK inhibitor wells, 0% = DMSO. actives 0.044% (n = 360,000). AID 602274; in the data active = survival enhancement above about 18%;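 also: cells exposed to compounds for 16 hours before the ATP read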
CRFBP-R2 agonist = CRF-BP/CRF-R2 complex agonism; HEK293 CRF-R2/CRF-BP, calcium dye fluorescence (FLIPR); percent of saturating CRF peptide response; activation, % at 13.2 µM; actives 0.46% (n = 350,000); AID 588473;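 active = activation of at least 50%, plus an integration ratio under a set limit after plate pattern correction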;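 also: plate controls were neutral control wells without compound for no effect and CRF at EC100 for full effect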
* = called active by the depositor; · = no result given.

SMILES | H9c2 protect | MIN6 prolif | CRFR2-BP antag | UCH37 inh | iPSC survival up | CRFBP-R2 agonist
NC(=O)c1ccc(C2SCC(=O)N2Cc2ccccc2)cc1 (stereo unspecified) | 13.8 | -2.5 | 78.1* | 0.9 | -0.5 | -2.2
Cc1ccc(C(=O)NC(=S)NNC(=O)COc2ccccc2C)cc1 | 9.5 | -5.2 | -50.4 | · | -0.7 | 114.0*
COc1cc(/C=C2\C(=O)ON=C2c2ccccc2)cc(Cl)c1O | -12.3 | -1.1 | -18.3 | 5.2 | -1.3 | 14.8
COc1ccc(F)cc1S(=O)(=O)NCc1cc(=O)n(C)c(=O)n1C | -1.6 | -1.7 | 3.0 | 3.9 | -0.5 | 4.5
COc1ccc(NC(=O)/C(C#N)=C\c2ccc(Br)o2)cc1 | 5.8 | -2.8 | 12.0 | · | -0.1 | 0.7
N#CC(C#N)=C(Nc1ccc(F)cc1)SCc1cccc(Br)c1 | -17.2 | · | 68.6* | 1.8 | 0.2 | 41.9
Oc1ccccc1C=NN=Cc1c(O)ccc2ccccc12 | -3.9 | · | -116.4 | · | 5.1 | 143.6*
COc1ccc2ccccc2c1C=NNC(=O)c1ccccc1F | · | · | · | -0.3 | · | ·
O=C(NCC(=O)N(Cc1cccs1)C(C(=O)NC1CCCC1)c1ccco1)c1cccs1 (stereo unspecified) | 59.3* | -2.8 | -12.0 | 5.0 | 2.0 | -0.5
O=C(NCCCN1CCCCCC1)c1ccc(CS(=O)(=O)Cc2ccccc2F)o1 | 4.0 | · | -0.6 | 1.9 | 28.3* | 0.3
C=C(C)Cn1c(SCC(=O)N/N=C/c2c(O)ccc3ccccc23)nc2ccccc2c1=O | 69.3* | 0.0 | 14.6 | · | 1.3 | 11.8
Cc1ccc(C(=O)NN=Cc2sc(=O)n(Cc3cccc(C(=O)O)c3)c2Cl)cc1 | · | · | · | 1.1 | · | ·
COc1ccc(C(=O)NCC(=O)N2CCN(C(=O)c3ccco3)CC2)cc1 | 0.9 | 0.8 | -286.5 | · | 0.8 | 316.4*
COc1ccccc1C(=O)NC(=O)COC(=O)Cn1[nH]c(=O)c2ccccc2c1=O | 83.7* | -0.7 | -7.3 | 1.8 | -0.4 | -1.0
Cc1ccc(C)c(NC(=O)Cn2cnc3c(oc4ccccc43)c2=O)c1 | 1.4 | -2.6 | 52.3* | -0.4 | 0.1 | -4.3
COc1ccc(-c2nc(NC(=O)c3ccc(OCC(=O)N4CCOCC4)c(OC)c3)sc2C)cc1 | 61.7* | -3.1 | -5.1 | -7.5 | -0.4 | -2.0
O=C(NC1CSCC1=NO)c1ccccc1 (stereo unspecified) | · | · | · | 4.4 | · | ·
O=C(NCC(=O)N(Cc1ccccc1)C(C(=O)NC1CCCCC1)c1ccco1)c1ccco1 (stereo unspecified) | 97.4* | -1.9 | -4.8 | 1.0 | 0.6 | 0.6
Cc1ccc2c(c1)C(C)CC(C)(C)N2C(=O)CN1CCN(C)CC1 (stereo unspecified) | 9.2 | -0.8 | 68.0* | 0.8 | -0.7 | -2.9
O=C(N/N=C/c1ccc(N2CCCC2)c([N+](=O)[O-])c1)c1cccnc1 | 1.8 | -3.5 | 1.2 | · | 1.2 | -2.7
COc1ccc2[nH]c(=O)c(CN(Cc3cccnc3)C(=O)Nc3ccccc3)cc2c1 | 30.1 | -0.5 | -15.0 | -64.2 | 1.2 | -3.9
Cc1cc(C)cc(NS(=O)(=O)c2ccc3[nH]cc(C(=O)N4CCc5ccccc54)c(=O)c3c2)c1 | -6.9 | -4.7 | -101.3 | 5.8 | 1.1 | 61.0*
CCN1/C(=C/C(=O)c2ccco2)Sc2ccccc21 | 2.6 | -5.0 | 20.0 | -3.2 | 0.2 | -2.5
CCOC(=O)NN=Cc1ccc(OC(=O)c2ccc3c(c2)OCO3)cc1 | · | · | · | 5.2 | · | ·
COCCCNC(=S)NN=Cc1ccc2ccccc2c1 | · | · | · | 5.1 | · | ·
CN(C(=O)COC(=O)C(Cc1ccccc1)NC(=O)c1ccccc1)c1ccccc1 (stereo unspecified) | 9.1 | 0.0 | 17.5 | 4.0 | -1.8 | 1.0
COc1cc(/C=C2\CCC(C3CCCC3)C2=O)ccc1OC(C)C (stereo unspecified) | -3.8 | -1.6 | 7.9 | -2.0 | -0.2 | 0.2
Cc1cccc(CSC(Nc2ccc(F)cc2)=C(C#N)C#N)c1 | -14.3 | -2.7 | 67.0* | 1.8 | -0.4 | 72.9*
